# According to ChEMBL document CHEMBL5608187, “Discovery of pyridoquinoxaline-based new P-gp inhibitors as coadjutant against Multi Drug Resistance in cancer” (Eur J Med Chem, 2024):
# Calls of active or inactive are those of the source. The calls are words filed in the database; no cut-off is given here.
# Experiments:
# [1] = molecular target: Voltage-dependent L-type calcium channel subunit alpha-1C (Rattus norvegicus, UniProt P22002); assay: Inhibition of Cav1.2 in Wistar rat tail artery smooth muscle cells assessed as inhibition of Ba2+ current at 0.3 to 10 uM at holding potential of -50 mV by whole cell patch clamp analysis; format: toxicity, tissue-based; details: dose 0.3-10 µM
# Sequence of Voltage-dependent L-type calcium channel subunit alpha-1C (P22002 whole entry): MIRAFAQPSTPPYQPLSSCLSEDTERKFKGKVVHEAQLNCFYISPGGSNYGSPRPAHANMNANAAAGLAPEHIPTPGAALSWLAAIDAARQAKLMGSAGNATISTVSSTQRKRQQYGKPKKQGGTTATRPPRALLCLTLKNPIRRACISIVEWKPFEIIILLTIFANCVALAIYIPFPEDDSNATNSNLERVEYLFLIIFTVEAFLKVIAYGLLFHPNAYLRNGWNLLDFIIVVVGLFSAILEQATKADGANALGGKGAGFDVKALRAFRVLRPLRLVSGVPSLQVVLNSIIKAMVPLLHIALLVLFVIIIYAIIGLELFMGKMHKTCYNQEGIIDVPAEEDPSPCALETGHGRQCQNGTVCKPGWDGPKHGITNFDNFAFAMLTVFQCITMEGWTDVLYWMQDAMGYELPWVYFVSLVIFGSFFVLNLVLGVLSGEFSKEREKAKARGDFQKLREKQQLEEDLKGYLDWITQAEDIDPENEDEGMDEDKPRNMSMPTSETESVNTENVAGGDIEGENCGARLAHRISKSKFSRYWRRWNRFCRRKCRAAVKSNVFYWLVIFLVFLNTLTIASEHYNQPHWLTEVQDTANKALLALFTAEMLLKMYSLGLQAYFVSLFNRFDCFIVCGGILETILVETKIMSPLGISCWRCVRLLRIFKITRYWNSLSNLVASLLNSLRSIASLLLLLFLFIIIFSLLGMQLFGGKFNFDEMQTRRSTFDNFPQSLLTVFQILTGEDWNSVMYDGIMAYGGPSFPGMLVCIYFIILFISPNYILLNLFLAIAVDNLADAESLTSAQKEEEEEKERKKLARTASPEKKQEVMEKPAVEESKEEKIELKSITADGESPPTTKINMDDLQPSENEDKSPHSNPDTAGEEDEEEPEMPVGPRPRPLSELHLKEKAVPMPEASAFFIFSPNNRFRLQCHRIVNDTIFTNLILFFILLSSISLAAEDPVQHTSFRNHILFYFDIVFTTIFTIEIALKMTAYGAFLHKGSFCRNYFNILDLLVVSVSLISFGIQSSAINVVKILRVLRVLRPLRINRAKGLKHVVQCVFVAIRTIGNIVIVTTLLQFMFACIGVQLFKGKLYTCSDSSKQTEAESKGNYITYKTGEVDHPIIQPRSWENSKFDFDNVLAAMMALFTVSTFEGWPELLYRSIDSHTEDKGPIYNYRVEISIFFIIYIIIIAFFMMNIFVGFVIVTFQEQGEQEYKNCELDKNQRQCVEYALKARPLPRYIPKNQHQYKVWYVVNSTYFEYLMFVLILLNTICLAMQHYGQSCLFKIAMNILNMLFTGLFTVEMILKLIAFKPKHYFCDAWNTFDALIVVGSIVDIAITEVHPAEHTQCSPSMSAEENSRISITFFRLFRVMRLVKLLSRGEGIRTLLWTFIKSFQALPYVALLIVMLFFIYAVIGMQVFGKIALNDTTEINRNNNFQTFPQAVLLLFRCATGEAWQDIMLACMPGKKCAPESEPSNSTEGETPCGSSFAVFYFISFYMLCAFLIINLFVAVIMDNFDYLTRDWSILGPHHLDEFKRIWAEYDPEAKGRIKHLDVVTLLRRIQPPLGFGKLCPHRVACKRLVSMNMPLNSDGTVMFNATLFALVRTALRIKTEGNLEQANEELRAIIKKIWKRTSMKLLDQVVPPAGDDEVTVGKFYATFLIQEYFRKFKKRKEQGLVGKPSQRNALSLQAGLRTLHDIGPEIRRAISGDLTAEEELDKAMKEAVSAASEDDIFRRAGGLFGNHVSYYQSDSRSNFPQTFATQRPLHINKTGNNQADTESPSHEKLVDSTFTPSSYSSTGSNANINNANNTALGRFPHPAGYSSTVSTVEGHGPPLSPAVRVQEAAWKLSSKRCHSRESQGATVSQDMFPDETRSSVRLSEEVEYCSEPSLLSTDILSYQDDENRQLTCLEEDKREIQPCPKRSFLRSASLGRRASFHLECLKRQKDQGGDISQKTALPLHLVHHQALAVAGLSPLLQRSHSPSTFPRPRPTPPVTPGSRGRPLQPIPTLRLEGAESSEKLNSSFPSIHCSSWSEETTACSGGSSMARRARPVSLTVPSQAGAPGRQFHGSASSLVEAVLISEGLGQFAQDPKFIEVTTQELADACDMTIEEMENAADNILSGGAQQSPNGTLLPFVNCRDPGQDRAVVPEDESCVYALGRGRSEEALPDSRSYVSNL
# In short: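 Freshly dissociated rat tail main artery myocytes (collagenase XI, 37 °C). Whole-cell patch clamp, 20–22 °C; Cs-based internal, external with 30 mM TEA and 5 mM Ba2+. IBa1.2 evoked by 250-ms steps to 10 mV from −50 mV at 0.067 Hz; compound added cumulatively 0.3–10 µM; leak subtracted using 10 µM nifedipine. Amplitude as percent of control, n = 5.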
# U-87 MG = assay: Coadjutant activity against multidrug resistance in human U-87 MG cells assessed as potentiation of vincristine-induced cell growth inhibition at 4 uM incubated for 72 hrs in presence of 0.02 to 20 uM vincristine by SiR-DNA/CellTox Green Dye based fluorescence analysis; format: functional; details: U-87MG ATCC
# In short: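 Growth by live-cell imaging: 500 cells/well plated with SiR-DNA and CellTox Green dye; serial dilutions in phenol-red-free complete medium added next day. Imaged at addition and at 72 h. Live cells = SiR-DNA nuclei minus CellTox-positive dead cells; percentage growth calculated. Three technical replicates; two-tailed t-test. Inhibitor paired with anticancer drug at fixed or scaled levels.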
structure (smiles),measurement,setting,value
O=C(Nc1ccccc1)c1ccccc1OCc1nc2cc3cccnc3cc2nc1COc1ccccc1C(=O)Nc1ccccc1,inhibition (INH),[1],Not Active
same,Activity,U-87 MG,Active
